Screening data as filed in PubChem.
E-selectin induc: induces E-selectin expression in human endothelial cells; P16581; HUVEC E-selectin immunofluorescence imaging; normalized: neutral wells 0, TNF-alpha wells 100; activation, % at 7.58 µM; 0.37% of 260,000 active; AID 686992;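 active = mean E-selectin-positive cell signal at least 10% of the positive control, reached in at least 60% of replicates, without over 20% cell loss; inconclusive = no rule given, readout overlaps actives, possibly toxicity-flagged; inactive = the rest, including those meeting only one limit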
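Read-out basis: % PE-positive cells; Test system: HUVEC primary endothelial cells; Technique: immunofluorescence imaging; Dosing: single-point compound dose.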
HIV Env fusion: inhibitors of HIV Env-mediated cell fusion; inhibition, % at 12.3 µM; AID 651610; 1.1% of 360,000 active; HeLa-JRFL Env/CEM21 cell fusion, luciferase;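 active = mean replicate inhibition score of at least 50 and every replicate individually at or above 50; inconclusive = only one of the two criteria met; inactive = mean below 50 and not all replicates reaching 50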;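 also: 0% = plate neutral controls and 100% = maraviroc near 300 nM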
FGF22 binding: shifts melting point of recombinant human FGF22; Q9HCT0; recombinant FGF22 thermal shift, SYPRO orange fluorescence; percent of sucrose octasulfate shift, DMSO zero; activity (Tm shift, normalised), % at 9.99 µM; 1.5% of 340,000 active; AID 651658;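 active = mean Tm shift, scaled 0 neutral to 100 positive control, at about 1.3% or above, every replicate too, limit read from the data; inconclusive = no clear call, values can overlap the other calls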
Target sequence (Q9HCT0 whole entry, looked up): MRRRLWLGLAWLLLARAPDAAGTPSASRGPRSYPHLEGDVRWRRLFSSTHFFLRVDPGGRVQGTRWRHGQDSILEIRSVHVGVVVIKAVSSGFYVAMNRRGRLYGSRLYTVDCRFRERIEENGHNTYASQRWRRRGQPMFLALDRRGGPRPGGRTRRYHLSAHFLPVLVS
S100A4 MyoIIA: S100A4-myosin IIA interaction inhibition | P26447 | S100A4/TAMRA-MyoIIA peptide fluorescence polarization | inhibition, % at 10.7 µM | 0.14% of 360,000 active | AID 652163;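 active = mean inhibition of at least 70% across replicates, with every replicate also reaching that level; inconclusive = mean inhibition reaches 70% but some replicates fall short; inactive = mean inhibition below 70%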
Target sequence (P26447 whole entry, looked up): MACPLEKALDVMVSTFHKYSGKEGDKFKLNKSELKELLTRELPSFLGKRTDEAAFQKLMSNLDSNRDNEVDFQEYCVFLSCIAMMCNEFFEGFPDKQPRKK
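Assay system: human S100A4 monomer with TAMRA-labelled myosin IIA peptide / Buffer or medium: Calcium-containing HEPES buffer, pH 7.2 / Reagent: TAMRA-labelled myosin IIA heavy-chain peptide probe, 5 nM / Compound: one dose per compound / Timing: polarization read 5 min after assay mix addition, stable 5–60 min / Benchmarks: neutral control DMSO, positive control TFP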
F508del corr: correctors of CFTR F508del function in bronchial epithelial cells; CFBE cells, YFP halide quenching; stimulated with forskolin plus potentiator P3; % fluorescence drop versus neutral controls; activity (quench increase), % at 7.58 µM; 0.36% of 350,000 active;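 active = mean added fluorescence quench of at least 8% versus neutral control, with both replicates also reaching 8%; inconclusive = only one of the mean or replicate conditions met; inactive = mean below 8% and not both replicates reaching 8%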;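 also: cells transiently co-express mutant CFTR-F508del with the halide-sensitive YFP; corrector assay measuring rescue of mutant channel to the surface after 24 h compound exposure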
An asterisk follows results filed as active; ? = inconclusive; nt = no result shown; [ ] = another dose, or the depositor's remark. This is a sample that favours compounds with a hit; in the whole collection about 2.7% have one here.

SMILES	E-selectin induc	HIV Env fusion	FGF22 binding	S100A4 MyoIIA	F508del corr
Cc1cc(NC(=O)COC(=O)[C@@H](NS(=O)(=O)c2ccccc2)C(C)C)no1	nt	-8	43*	2	-1
O=C(Nc1ccccc1)N1CCCCN2[C@@H](CO)[C@@H](c3ccc(C#Cc4ccccn4)cc3)[C@@H]2C1	0	nt	1	9	1
O=C(Nc1nc(-c2ccc(S(=O)(=O)N3CCOCC3)cc2)cs1)c1ccccc1	0	?	44*	-3	2
O=C(NC1=C(NC2CCS(=O)(=O)C2)C(=O)c2ccccc2C1=O)c1ccccc1 (configuration not stated)	nt	57*	-1	3	6
C=CCN([C@@H](CC(C)C)C(=O)OC)S(=O)(=O)N(CC=C)[C@@H](CC(C)C)C(=O)OC	0	81*	0	-14	-1
CC(C)NC(=O)Nc1cccc2c1O[C@@H](CN(C)C(=O)Nc1cccc3ccccc13)[C@@H](C)CN([C@@H](C)CO)C2=O	0	-8[16.7 µM]	1	14	3
Cc1ccc(S(N)(=O)=O)c(C)c1N1CCCC1=O	nt	14	44*	-12	-1
Clc1ccc(-c2csc3ncnc(NCCN4CCOCC4)c23)cc1	nt	63*	nt	nt	nt
CNC(=O)C[C@@H]1C(=O)N(CCc2ccccc2)CC1(C)C	-1	19	43*	-3	-1
COC(=O)CC1COc2ccccc2N1C(=O)c1cccc(Cl)c1 (configuration not stated)	nt	-5	nt	nt	nt
C[C@@H]1CN([C@H](C)CO)C(=O)c2cc(NS(C)(=O)=O)ccc2O[C@H]1CN(C)S(=O)(=O)c1cn(C)cn1	23	nt	0	2	3
CN(C)S(=O)(=O)Oc1ccsc1C(=O)Nc1ccc(Br)cc1	nt	-29	57*	0	1
C[C@@H]1CN([C@H](C)CO)C(=O)Cc2cc(NC(=O)c3ccncc3)ccc2O[C@H]1CN(C)S(C)(=O)=O	447*	-8[16.7 µM]	0	-5	0
C[C@@H]1CN([C@@H](C)CO)C(=O)Cc2cc(NC(=O)Nc3ccc(F)cc3)ccc2O[C@H]1CN(C)Cc1ccc(C(=O)O)cc1	55*	-1[16.7 µM]	0	6	3
O=[N+]([O-])c1ccc(O)c(/C=N/Nc2nn[nH]n2)c1	nt	12	0	2	2
COc1ccccc1C(=O)COC(=O)CN1C(=O)NC2(CCCC2)C1=O	-2	nt	0	93*	-2
CCCC(=O)Nc1ccc2c(c1)C(=O)N(C)C[C@@H](OC)[C@@H](C)CN(C(=O)c1ccncc1)[C@H](C)CO2	0	17[16.7 µM]	nt	0	1
CN(C)c1ccc(C=C2C=C(c3ccccc3)OC2=O)cc1	0	-32	0	8	7
N#Cc1cc(Sc2ccccn2)c([N+](=O)[O-])cc1C#N	3	2	0	-4	13*
O=C(CN1C(=O)c2cccc3cccc(c23)C1=O)NCCCO	63*	-2	0	-7	0
C[C@H](CO)N1C[C@H](C)[C@H](CN(C)Cc2ccccc2F)Oc2ncc(C#CCN(C)C)cc2C1=O	0	-2[16.7 µM]	0	3	nt
CCNC(=O)C[C@@H]1CC[C@H]2[C@H](COc3ccc(NC(=O)c4cscn4)cc3C(=O)N2C)O1	0	21[16.7 µM]	0	14	-1
CC(=O)c1ccc(N(C(=O)Cc2c[nH]c3ccccc23)C(C(=O)NC2CCCCC2)c2cccs2)cc1 (configuration not stated)	nt	-52	nt	nt	nt
O=C(OCc1nnc(-c2ccccc2)o1)c1cc([N+](=O)[O-])ccc1Cl	4	19	0	0	0
COc1ccc(NC(=O)N(C)C[C@H]2Oc3ccc(NS(C)(=O)=O)cc3C(=O)N([C@@H](C)CO)C[C@@H]2C)cc1	0	nt	0	-8	-1
SMILES	E-selectin induc	HIV Env fusion	FGF22 binding	S100A4 MyoIIA	F508del corr
CCCNC(=O)Nc1ccc2c(c1)OC[C@H](C)N(C(=O)c1ccccc1F)C[C@@H](C)[C@H](OC)CN(C)C2=O	0	nt	0	-4	-1
O=C(C[C@H]1CC[C@H]2[C@@H](COC[C@@H](O)CN2Cc2ccc(Oc3ccccc3)cc2)O1)N1CCCCC1	0	nt	0	9	-1
CCCC#Cc1ccc2c(c1)O[C@@H](CN(C)C(=O)c1ccccc1)[C@H](C)CN([C@@H](C)CO)S2(=O)=O	0	-32[16.7 µM]	0	-7	0
CCCNC(=O)N1[C@H](C#N)[C@H](c2ccc(-c3ccc(C(=O)N(C)C)cc3)cc2)[C@@H]1CO	0	68*[16.7 µM]	0	-6	2
CC(C)c1cn(CC[C@H]2CC[C@H](NC(=O)C3CCCC3)[C@H](CO)O2)nn1	0	15[16.7 µM]	0	-2	0
CO[C@@H]1CN(C)C(=O)c2ccc(NC(=O)C3CC3)cc2OC[C@@H](C)N(CCc2ccccc2)C[C@@H]1C	0	13[16.7 µM]	-1	68	2
C[C@H](CO)N1C[C@H](C)[C@H](CN(C)S(=O)(=O)c2ccccc2)Oc2c(NC(=O)C3CCOCC3)cccc2C1=O	31*	nt	0	6	2
CCCCOC(=O)n1c(=O)oc2cc(S(=O)(=O)N3CCCCC3)ccc21	nt	56*	nt	nt	nt
COCC#Cc1cnc2c(c1)C(=O)N([C@@H](C)CO)C[C@@H](C)[C@H](CN(C)C(=O)c1ccc3c(c1)OCO3)O2	0	-2[16.7 µM]	0	1	1
CO[C@@H]1CN(C)C(=O)c2ccc(NC(=O)C3CC3)cc2OC[C@H](C)NC[C@H]1C	0	nt	0	-3	4
CC(=O)c1ccc(NC(=O)CSc2nc(C)cc(C)c2C(N)=O)cc1	nt	2	43*	-5	nt
O=C(CSc1cccc[n+]1[O-])CSc1cccc[n+]1[O-]	nt	8	43*	2	2
CCCCc1nc(Cl)c(CO)n1Cc1ccc(-c2ccccc2-c2nnn[nH]2)cc1	0	nt	0	0	-2
COc1cccc(NC(=O)N[C@H]2C=C[C@H](CC(=O)N3CCN(C)CC3)O[C@H]2CO)c1	-1	nt	nt	-4	0
O=C(CNC(=O)c1cccc(Br)c1)N/N=C/c1cn[nH]c1-c1ccccc1	nt	6	0	15	0
Cc1cc(C)n(C(=O)CCCn2cc([N+](=O)[O-])cn2)n1	nt	5	43*	-2	0
O=C(O)c1cc2nc3c(c(C(F)(F)F)n2n1)CCCC3	nt	-3	43*	1	2
O=C(Cc1ccc([N+](=O)[O-])cc1)Nc1cccc(C(F)(F)F)c1	nt	23	44*	-17	-2
CCC(NS(=O)(=O)c1c(C)[nH]c(=O)[nH]c1=O)C12CC3CC(CC(C3)C1)C2 (configuration not stated)	nt	80*	nt	-1	nt
CCCNC(=O)N1C[C@H]2[C@@H](c3ccccc31)[C@H](CO)N2Cc1ccc(F)cc1	0	nt	nt	nt	-1
COCC(=O)N1[C@H](C#N)[C@@H](c2ccc(C#Cc3ccccc3F)cc2)[C@H]1CO	0	-7[16.7 µM]	0	-5	-7
Cc1nn(C2CCS(=O)(=O)C2)c2nc(C3CC3)cc(C(=O)Nc3cccc(C#N)c3)c12 (configuration not stated)	0	18	0	14	8.7*
